Source: PubChem BioAssay AID1027 (Sanford-Burnham Center for Chemical Genomics, 2008)
The whole screen tested about 200,000 compounds, of which fewer than 10 were called active.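 The calls were made as follows: active = luciferase activation factor, scaled between plate controls, of at least 2 with compound at 10 µM; inactive = the rest.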 A selection follows.

molecular target: Luciferin 4-monooxygenase (Photinus pyralis) (UniProt P08659); assay: FLuc activators, initial screening, artefact control for FLuc-dependent activation tests, biochemical, ATPlite luminescence (AID 1027); conditions: ATPlite luciferase biochemical, 10 min, at 10 µM, stronger effect = higher value, 0 = ATP-free wells, 1 = DMSO control
How it was run: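 Assay system: Luciferase/luciferin reagent mix; Medium: PBS as buffer for the ATP substrate; Dosing: test compounds dosed from 2 mM stocks in 100% DMSO; Times: 10 min, room temperature; Signal: luminescence from luciferase reaction; Read-out: luciferase activation; Controls: No-ATP low control, compound-free enzyme-plus-ATP high control.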

Sequence of Luciferin 4-monooxygenase (Photinus pyralis) (P08659 whole entry, looked up): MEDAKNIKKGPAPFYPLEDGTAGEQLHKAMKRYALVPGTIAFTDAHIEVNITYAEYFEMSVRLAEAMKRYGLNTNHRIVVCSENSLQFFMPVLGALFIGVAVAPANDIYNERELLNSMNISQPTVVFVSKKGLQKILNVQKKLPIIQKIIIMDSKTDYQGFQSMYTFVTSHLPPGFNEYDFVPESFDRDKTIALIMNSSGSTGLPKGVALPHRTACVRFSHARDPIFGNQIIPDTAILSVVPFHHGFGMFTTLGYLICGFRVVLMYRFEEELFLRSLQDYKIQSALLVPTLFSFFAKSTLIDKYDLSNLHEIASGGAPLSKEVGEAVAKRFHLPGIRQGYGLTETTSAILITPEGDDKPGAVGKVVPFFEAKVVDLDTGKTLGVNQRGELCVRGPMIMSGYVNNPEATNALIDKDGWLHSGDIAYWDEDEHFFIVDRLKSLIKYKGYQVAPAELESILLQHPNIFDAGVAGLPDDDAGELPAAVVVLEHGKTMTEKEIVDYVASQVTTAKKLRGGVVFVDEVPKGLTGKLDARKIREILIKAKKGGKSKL

Activation factor, inactive:
O=C(O)CC(Cc1ccccc1)C(=O)Nc1ccc([N+](=O)[O-])cc1 (centres undefined) 1.1
CCC1CCCCN1C(=S)Nc1ccc(C(C)=O)cc1 (centres undefined) 1
Cc1ccc(C)c(NC2=NCC(=O)N2c2ccc3c(c2)OCCO3)c1 1.1
COc1ccc(C(=O)Nc2ccc3nc(N4CCCCC4)cc(C)c3c2)cc1OC 1.1
NC(=O)c1ccccc1N(Cc1ccccc1)S(=O)(=O)c1ccccc1 1
Cc1cccc(N2CCC(NCc3c(C(=O)N4CCCCC4)nc4c(C)cccn34)CC2)c1 1
COc1ccc(CCC(=O)OCC(=O)Nc2ccc(C)c(S(=O)(=O)N(C)C)c2)cc1 1
Cc1cccc(N2C(=O)SC(SC(=Nc3ccccc3)Nc3ccccc3)C2=O)c1 (centres undefined) 1
Cc1ccc(C(=O)N/C(=C\c2cccs2)C(=O)NCCc2ccccn2)cc1C 1
COc1cccc(CC2(CO)CCCN(CC3=Cc4cc(OC)ccc4OC3)C2)c1 (centres undefined) 1.1
Cc1ccc2[nH]c(C)c(CCNC(=O)NC3CCCCC3)c2c1 1
S=C(Nc1cccc(Br)c1)N1CCn2cccc2C1c1cccnc1 (centres undefined) 1.1
NS(=O)(=O)c1ccc(N2C(=O)C3C4CC(C(Br)C4Br)C3C2=O)cc1 (centres undefined) 1
CCc1ccc(C2N3CC4([N+](=O)[O-])CN2CC([N+](=O)[O-])(C3)C4(C)C)cc1 (centres undefined) 1.1
Cc1nnc(SC(C)C(=O)Nc2ccc(S(=O)(=O)NC3CCCCC3)cc2)s1 (centres undefined) 1.1
Cc1ccc(C(=O)NC(=S)NCCN2CCOCC2)cc1 1.1
CC(CO)N1CCS(=O)(=O)CC1 (centres undefined) 1.1
CC1CCCN(CCOCCOc2ccccc2-c2ccccc2)C1 (centres undefined) 1
Cc1noc(C)c1CCC(=O)O 1
CCC1CCCCN1C(=O)CSc1nc2c(c(=O)n(C)c(=O)n2C)n1C (centres undefined) 1
C=C(C)c1cccc(C(C)(C)NC(=O)NC2CCCC2)c1 1
COc1ccc(CCCc2nnc(SCc3nc4ccccc4c(=O)[nH]3)n2C)cc1 1.1
CCOC(=O)N1CCN(CCC(=O)Nc2cc(OC)ccc2OC)CC1 1
Cc1ccc2nc(-c3ccc(NC(=O)CN(C)S(=O)(=O)c4ccccc4)cc3)sc2c1 0.7
CC(C)(C)c1ccc(/C=C/C(=O)NC2CCS(=O)(=O)C2)cc1 (centres undefined) 0.9
O=C(COC(=O)c1ccccc1)Nc1cccc(S(=O)(=O)N2CCOCC2)c1 1.1
NS(=O)(=O)c1ccc(CNC(=O)c2ccc(Cl)cc2[N+](=O)[O-])cc1 1
CCn1cc(/C=C2/SC(=S)NC2=O)c(C)n1 0.8
COc1cccc(NC(=O)c2nn(-c3ccc(OC)cc3OC)c(=O)c3ccccc23)c1 1
COc1cc(SC#N)ccc1N=Cc1c(C)[nH]n(-c2ccc(C)cc2)c1=O 0.9
CCN=C1S/C(=C\c2cc(Br)ccc2OCC(=O)OCC)C(=O)N1CC 1
CCc1cccc2c(=O)c(C(=O)NCCCOC)c[nH]c12 1
CS(=O)(=O)N(CC(=O)N1CCCC1)Cc1ccccc1 1.1
O=C(NCCNc1ccc([N+](=O)[O-])cc1)c1cccc2c(Br)cccc12 1
Cc1ccc(SCCC(=O)NCc2ccccn2)cc1 1
Oc1ccc(Br)cc1C=Nc1ccc2[nH]ncc2c1 1
CN(CC(=O)Nc1ccc(S(=O)(=O)N2CCCC2)cc1)Cc1ccc(Cl)c(Cl)c1 1
CC(=O)n1c(C=Nc2ccccc2)c(O)c2ccccc21 0.4
CC1Cc2ccccc2N1C1=CC(=O)CC(C)(C)C1 (centres undefined) 1.1
Cc1c(NC(=O)CCC2CCCCC2)cc(C(=O)N2CCOCC2)cc1[N+](=O)[O-] 1.1
CCOCCCNCc1cc(Br)ccc1OCC 1
O=C(CSc1ccccn1)Nc1nc2c(ccc3ccccc32)s1 1.1
CCOc1ccc2nc(NC(=O)c3cc([N+](=O)[O-])ccc3N3CCOCC3)sc2c1 1
COc1ccc(-c2nc(CN3CCN(c4ncccn4)CC3)c(C)o2)cc1C 1
O=C(O)c1ccc2c(c1)C(=O)N(NC(=O)c1ccc(O)cc1)C2=O 1.1
COC(=O)c1ccc(/C=N/OCC(=O)Nc2cc(F)ccc2F)cc1 1
CC(NC(=S)Nc1ccc(S(N)(=O)=O)cc1)c1ccc2c(c1)OCO2 (centres undefined) 1.1
Cc1ccc(NC(=S)N2CCN(c3ncccn3)CC2)cc1C 1.1
Cc1ccc(C(=O)O)cc1N1C(=O)CCCC1=O 1
Cn1cc(CN2CCCC(CO)C2)c(-c2ccc(Oc3ccccc3)cc2)n1 (centres undefined) 1.1
COC(=O)c1ccc(CSc2nnc(N)s2)o1 1
COc1ccc(CN2CCCC(C(=O)c3ccc(Cl)cc3)C2)cc1Cn1cncn1 (centres undefined) 1
O=C(CC1Nc2ccccc2NC1=O)Nc1ccccc1NC(=O)CC1Nc2ccccc2NC1=O (centres undefined) 0.9
CCN(CC(=O)NCCc1ccccc1)S(=O)(=O)c1ccc(C)cc1 1.1
Cc1nc(N2CCCCC2)sc1C=O 1
C=CCn1c(SCC(=O)CC(=O)OCC)nc2cc(C(=O)N3CCC(C(N)=O)CC3)ccc2c1=O 1
COC(=O)c1c(NC(C)=O)sc(C(=O)Nc2ccccc2OC)c1C 1
COc1cc(/C=N\NC(=O)c2nonc2N)c(OC)cc1Br 1
CCOC(=O)C1CCN(C(=O)/C=C/c2cc(OC)c(OC)c(OC)c2)CC1 1
COc1ccc(S(=O)(=O)NC(C)C)cc1C(=O)NC1CCCCC1 1.1
COc1ccccc1C1SCCN1C(=O)c1ccc([N+](=O)[O-])cc1 (centres undefined) 1
CSc1nc(-c2ccccc2)nc(C(Cl)Cl)n1 1.1
Cc1nc(-c2ccccc2)sc1C(=O)/C=C/N(C)C 0.9
COc1ccc(/C=C/C2=CC(C)(C)NC(=S)N2)c(OC)c1 1
